Results pooled from the literature.
Each line is one published result; the experiments were not run side by side.
Cell line: Vero
Effect on: cell growth or viability

O=C(NNC(=O)c1cc2ccccc2s1)c1ccc([N+](=O)[O-])o1
CC50 (MTT; 48 h): 75 µM

CN1CCN(c2cnc3c(cc(C(=O)NCc4ccc(Cl)cc4)c(=O)n3CC(=O)N3CC(C)(F)C3)n2)C1=O
CC50 (CCK-8; 5 days): > 40 µM

COC(=O)COc1c(Cc2cc(C(C)(C)CC(C)(C)C)cc(-n3nc4ccccc4n3)c2OCC(=O)OC)cc(C(C)(C)CC(C)(C)C)cc1-n1nc2ccccc2n1
viability (MTT; 10 µM, 48 h): 89.5%

CO[C@@]12[C@H](COC(N)=O)C3=C(C(=O)C(C)=C(N)C3=O)N1C[C@@H]1N[C@@H]12
CC50 (resazurin): 0.39 µM

CN(C)c1ncnc2c1ncn2[C@@H]1O[C@H](CCl)[C@@H](NC(=O)[C@H](CSC(c2ccccc2)c2ccccc2)NC(=O)OC(C)(C)C)[C@H]1O
CC50 (MTT): > 100 µM

CCCN(CCc1cccs1)[C@H]1CCc2c(O)cccc2C1
CC50 (resazurin): 9.48 µM

O=C(Cn1ccnc1[N+](=O)[O-])NCc1ccccc1
CC50 (MTT): 142 µM

CC1(F)CN(C(=O)Cn2c(=O)c(C(=O)NCc3ccc(Cl)cc3)cc3nc(N4CCNC4=O)cnc32)C1
CC50 (CCK-8; 5 days): > 40 µM
